# From ChEMBL document CHEMBL3227946, “Antianaphylactic agents. 1. 2-(Acylamino)oxazoles” (1979)
# The source made the active and inactive calls. No rule for the calls is given here.
# Experiments:
# Cavia porcellus [1] = test: (§1) Antianaphylactic activity in ovalbumin/ovalbumin aerosol sensitized guinea pig bronchospasm model assessed as ratio of mean collapse time after pretreatment with compound to mean collapse time of control animal at 0.5 mg/kg, sc by Herxheimer test; assay type: functional; settings: route subcutaneous
# How it was run: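 Ovalbumin-sensitized male guinea pigs were given mepyramine at 0.5 mg/kg sc 0.5 h before exposure to ovalbumin aerosol (1% w/v) in a chamber. Collapse time is the time to a convulsive cough. Ratio is mean collapse time of mepyramine-treated animals over that of controls.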
# [2] = Antianaphylactic activity in ovalbumin sensitized albino guinea pig chopped lung assessed as inhibition of antigen-induced histamine release at 10 ug/mL after 15 mins relative to control; assay type: functional, Cavia porcellus
# How it was run: (§2)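 Lungs were perfused with Tyrode's, chopped into 0.5-mm cubes and split into 100-mg aliquots. Aliquots were challenged with antigen ± compound and rocked at 37 °C for 15 min. Unchallenged controls gave spontaneous release. Supernatant histamine or SRS-A was bioassayed on guinea pig ileum against standards. Values are % inhibition, mean of four samples.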
# Cavia porcellus [3] = test: as §1, with “compound in presence of mepyramine” for “compound”, “2 x 100” for “0.5”, “po compound administered prior to antigen challenge” for “sc”; assay type: functional
# How it was run: (§3)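 Ovalbumin-sensitized male guinea pigs were exposed in a chamber to ovalbumin aerosol (1% w/v) until a convulsive cough; that time is the collapse time. Compound was given orally either 2 h before challenge or in two doses at 0.5 and 3 h before. Where used, mepyramine was given at 0.5 mg/kg sc 0.5 h before. Ratio is mean collapse time of treated animals over that of controls.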
# [4] = Antianaphylactic activity in human chopped lung treated with atopic serum isolated from patients allergic to cocksfoot pollen assessed as inhibition of antigen-induced histamine release at 10 ug/mL after 15 mins relative to control; assay type: functional; settings: 0.25 h
# How it was run: (§4)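 Surgical human lung (bronchial carcinoma resections) was washed in Hank's, chopped into 0.5-mm cubes and incubated for 18 h at 18 °C with atopic serum from cocksfoot pollen-allergic patients. Tissue was washed, equilibrated in Tyrode's at 37 °C and challenged with saline pollen extract ± compound for 15 min. Histamine or SRS-A in the supernatant was bioassayed on guinea pig ileum. Values are % inhibition, mean of four samples.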
# Rattus norvegicus = test: Antianaphylactic activity in antiovalbumin IgE serum-treated Wistar rat at 2 x 100 mg/kg, po administered 2.5 hrs prior to ovalbumin challenge measured after 45 mins by passive cutaneous anaphylaxis test; assay type: functional, organism-based; design: dose 100 mg/kg; settings: in the assay text read “2 hrs and again 30 mins prior to” for “2.5 hrs prior to”
# How it was run: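 Female Wistar rats, shaved and lightly anaesthetized, received an intradermal abdominal injection of diluted rat antiovalbumin IgE serum. After 24 h they were challenged iv with ovalbumin mixed with dye. Compound was given at 2 h and again at 30 min before challenge. Rats were killed 45 min after challenge and the blue area on the inner skin surface was measured.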
# Cavia porcellus [5] = test: Antianaphylactic activity in ovalbumin/ovalbumin aerosol sensitized guinea pig bronchospasm model assessed as ratio of mean collapse time after pretreatment with compound to mean collapse time of control animal at 2 x 100 mg/kg, po compound administered prior to antigen challenge by Herxheimer test; assay type: functional; how it was run: as §3
# [6] = Antianaphylactic activity in human chopped lung treated with atopic serum isolated from patients allergic to cocksfoot pollen assessed as inhibition of antigen-induced slow-reacting substance of anaphylaxis release at 10 ug/mL after 15 mins relative to control; assay type: functional; settings: 0.25 h; how it was run: as §4
# [7] = Antianaphylactic activity in ovalbumin sensitized albino guinea pig chopped lung assessed as inhibition of antigen-induced slow-reacting substance of anaphylaxis release at 10 ug/mL after 15 mins relative to control; assay type: functional, Cavia porcellus; how it was run: as §2
# Cavia porcellus [8] = test: Antianaphylactic activity in ovalbumin/ovalbumin aerosol sensitized guinea pig bronchospasm model assessed as ratio of mean collapse time after pretreatment with compound in presence of mepyramine to mean collapse time of control animal at 1 x 2 mg/kg, po compound administered prior to antigen challenge by Herxheimer test; assay type: functional; how it was run: as §3
# Cavia porcellus [9] = test: Antianaphylactic activity in ovalbumin/ovalbumin aerosol sensitized guinea pig bronchospasm model assessed as ratio of mean collapse time after pretreatment with compound to mean collapse time of control animal at 1 x 2 mg/kg, po compound administered prior to antigen challenge by Herxheimer test; assay type: functional; how it was run: as §3
SMILES,Ratio (Cavia porcellus [1]),inhibition (INH) [2],Ratio (Cavia porcellus [3]),inhibition at 10 µg/mL [4],Activity (Rattus norvegicus),Ratio (Cavia porcellus [5]),inhibition at 10 µg/mL [6],inhibition (INH) [7],Ratio (Cavia porcellus [8]),Ratio (Cavia porcellus [9])
COc1ccc(CN(CCN(C)C)c2ccccn2)cc1 [PYRILAMINE],3.7,–,–,–,–,–,–,–,–,–
CCCCN(C(=O)C1CCC1)c1nc(C)co1,–,34%,7.4,0%,inactive,1.5,55%,74%,–,–
CN1CCC(=C2c3ccccc3CC(=O)c3sccc32)CC1 [KETOTIFEN],–,–,–,23%,–,–,100%,–,7.2,4.2
